Source: PMC8895471 (Oncology Letters, 2022)

Assays:
Assay type in all cases: cell-based, human
AsPC-1 cells [1] = assay: Cytotoxicity / viability, XTT assay; conditions: AsPC-1, 10, 15 or 20 µM gemcitabine, 48 h
AsPC-1 cells [2] = assay: Apoptosis assay using Annexin V/PI double staining; conditions: AsPC-1, 2 µM PNA, 48 h; untreated control 7%; mean of n=3
Procedure, shortened: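 AsPC-1 cells (5×10^5) were seeded in six-well plates and transfected the next day with PNAs using lipofectamine, then incubated for 48 h. Adherent and floating cells were harvested by trypsinization, washed, and resuspended in ice-cold binding buffer with FITC-Annexin V and PI. Cells were stained 15 min at room temperature in the dark and analysed by flow cytometry. Data are mean ± standard error, n=3.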

[3] = system: RAS protein in AsPC-1 cells; assay: Western blot analysis of RAS protein; conditions: AsPC-1, PNA-treated 48 h, band intensity of three blots
Procedure, shortened: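 AsPC-1 cells were treated with PNAs for 48 h, then lysed 20 min on ice in RIPA buffer with protease inhibitor and cleared at 13,000 rpm, 10 min, 4 °C. 20 µg protein per lane was resolved by SDS-PAGE and transferred by semi-dry blotting. Blots were blocked 1 h in 5% milk/TBST, probed overnight with anti-Ras antibody, then with peroxidase-conjugated secondary 1 h at room temperature. GAPDH served as reference.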

[4] = system: mutant KRAS gene expression (mRNA) in AsPC-1 cells; assay: KRAS expression profile by quantitative real-time PCR; conditions: AsPC-1, 2 µM or 4 µM PNAs, 48 h, normalised to GAPDH, n=3

How did the “cell viability (XTT)” value (AsPC-1 cells [1]) turn out when Nc1ccn([C@@H]2O[C@H](CO)[C@@H](O)C2(F)F)c(=O)n1 [Gemcitabine] was run?
Its value is “total death with no dose response”.

How did the “apoptosis (percentage of apoptotic cells)” value (AsPC-1 cells [2]) turn out when CTACGCCATCAGCTCCA-KKK [PNA1] was run?
The value was 18%.

And the “RAS protein levels (western blot)” value [3]?
The value was “decrease in total RAS protein levels”.

And the “effect on mutant KRAS gene expression (mRNA, RT-qPCR)” value [4]?
Its value is “weaker effect of PNA1 at 4 µm compared to PNA1 at 1 µM”.

Which results are given for CTDCGCCDTCDGCTCCD-KKK [PNA3]?
apoptosis (percentage of apoptotic cells) (AsPC-1 cells [2]): 20%; effect on mutant KRAS gene expression (mRNA, RT-qPCR) [4]: dose-dependent and have a significant effect

With CTDCpGCCDTCpDGCTCCpD [PNA14] as the compound, how does the “apoptosis (percentage of apoptotic cells)” value (AsPC-1 cells [2]) read?
The value was 20%.

What about the “effect on mutant KRAS gene expression (mRNA, RT-qPCR)” value [4] of the same compound?
The value was “dose-dependent and have a significant effect”.
